Data on 17 compounds can be found in ChEMBL document CHEMBL3232989, “First identification of boronic species as novel potential inhibitors of the Staphylococcus aureus NorA efflux pump” (J Med Chem, 2014).

The target of data set [1] is T1, Quinolone resistance protein NorA (Staphylococcus aureus) (UniProt P0A0J7).
T1 sequence (whole entry): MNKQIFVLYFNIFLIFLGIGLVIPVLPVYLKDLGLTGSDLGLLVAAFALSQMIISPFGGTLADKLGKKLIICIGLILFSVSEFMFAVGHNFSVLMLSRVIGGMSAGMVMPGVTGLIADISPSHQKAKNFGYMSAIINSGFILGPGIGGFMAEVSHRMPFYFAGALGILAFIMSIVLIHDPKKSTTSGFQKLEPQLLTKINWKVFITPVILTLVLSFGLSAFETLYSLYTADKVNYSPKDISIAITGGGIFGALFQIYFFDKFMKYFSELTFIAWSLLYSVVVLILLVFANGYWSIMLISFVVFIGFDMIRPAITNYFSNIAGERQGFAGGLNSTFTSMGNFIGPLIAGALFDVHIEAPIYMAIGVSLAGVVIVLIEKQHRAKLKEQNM
Kind of data set: Inhibition of NorA in fluoroquinolone-resistant Staphylococcus aureus 1199B assessed as potentiation of 4 ug/ml of ciprofloxacin MIC at 100 ug/ml after 24 hrs by microdilution method. Summed up:
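Combination with ciprofloxacin 4 μg/mL (MIC/4) against SA-1199B in MH broth microdilution, 10^6 CFU/mL, 24 h at 37 °C, read at 620 nm and visually. Compounds are first screened at 100 μg/mL; actives are 2-fold serially diluted. MMC4 is the lowest inhibitor concentration giving antibacterial activity with subinhibitory ciprofloxacin. Duplicates.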

The test system of data set [2] is Staphylococcus aureus. Nature of the data set: Toxicity in fluoroquinolone-resistant Staphylococcus aureus 1199B expressing NorA after 24 hrs by microdilution method. The data set is classed as organism-based. Conditions: in vitro. Summed up: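 Broth microdilution in Mueller–Hinton broth, 10^6 CFU/mL per well from an 18 h 37 °C culture. Compounds come from 10 mg/mL DMSO stocks as 2-fold serial dilutions, top 128 mg/L. Plates run 24 h at 37 °C and are read at 620 nm and visually. MIC is the lowest concentration with complete growth inhibition. Duplicates; 2-fold variance accepted.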
A general note: Broth dilution looks for growth in wells or tubes with falling amounts of substance.

Data set [3] in a line: Cytotoxicity against human KB cells assessed growth inhibition at 10 uM after 72 hrs by MTS assay. The data set is classed as cell-based. Conditions: read-out: GI. Summed up: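 KB cells (from NCI) grown in DMEM with 10% FCS, penicillin-streptomycin, fungizone and glutamine, 37 °C, 5% CO2; compounds in DMSO added 24 h after plating (1% DMSO final, controls same). 72 h exposure, then MTS 3 h at 37 °C, absorbance at 490 nm; inhibition = (1 − OD490 treated/OD490 control)×100, triplicate experiments.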
(In general: Formazan colour is commonly taken as a measure of viable cells.)

Data set [4] concerns Staphylococcus aureus. Kind of data set: Toxicity in Staphylococcus aureus ATCC 25923 at 100 ug/ml after 24 hrs by microdilution method. The data set is classed as organism-based. Summed up:
(§1)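 Single-point screen at 100 μg/mL of compound alone in MH broth microdilution, 10^6 CFU/mL, 24 h at 37 °C. Growth is read at 620 nm and visually, giving percent growth inhibition. Compounds inhibiting more than 90% then go to MIC determination. Duplicates.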

In data set [5] the test system is Staphylococcus aureus. Nature of the data set: Toxicity in fluoroquinolone-resistant Staphylococcus aureus 1199B expressing NorA at 100 ug/ml after 24 hrs by microdilution method. Type of data set: organism-based. Put shortly:
as §1

The test system of data set [6] is Staphylococcus aureus. Nature of the data set: Toxicity in Staphylococcus aureus ATCC 25923 after 24 hrs by microdilution method. The data set is classed as organism-based. Summed up: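 Mueller–Hinton broth microdilution; inoculum from frozen culture grown 18 h at 37 °C, 10^6 CFU/mL per well. Compounds (10 mg/mL DMSO stock) in 2-fold serial dilutions, highest 128 mg/L, first screened at 100 μg/mL. MIC = complete growth inhibition after 24 h at 37 °C, read at 620 nm and visually; duplicate; ampicillin control.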

In brackets after ≈: the same amount, converted by molar mass.

As to `OB(O)c1ccc(OCc2ccccc2)cc1`, the Activity in data set [1] came to 0.5 µg/mL. The MIC with Staphylococcus aureus [2] is above 128 µg/mL. Besides, in data set [3], the inhibition at 72 h, 10 µM is 6%.

For `Cc1c(B(O)O)ccc2ccccc12`, in data set [1], the Activity came out at 8 µg/mL. Further, the “growth inhibition (GI)” value with Staphylococcus aureus [4] and with Staphylococcus aureus [5] was below 90% in each case. The MIC entry against Staphylococcus aureus [6] was “>= 64 ug ml-1”. Moreover, in data set [3], the inhibition at 72 h, 10 µM came to 0%.

With `CSc1ccc(B(O)O)cn1`, the Activity in data set [1] is 8 µg/mL. The “growth inhibition (GI)” value in the data set with Staphylococcus aureus [4] and in the data set with Staphylococcus aureus [5] was below 90% throughout. For the same compound, in the data set with Staphylococcus aureus [6], the MIC entry is “>= 64 ug ml-1”. In data set [3], the inhibition at 72 h, 10 µM stood at 0%.

For the compound `OB(O)c1ccc2ccccc2c1`, in data set [1], the Activity is 4 µg/mL. In the data set on Staphylococcus aureus [2], the MIC is above 128 µg/mL. For the same compound, the inhibition at 72 h, 10 µM in data set [3] was 3%.

Take `OB(O)c1ccc(Cl)cc1`: the Activity in data set [1] came to 1 µg/mL. Also, in the data set with Staphylococcus aureus [2], the MIC was determined as 64 µg/mL (≈ 409 µM). Further, the inhibition at 72 h, 10 µM in data set [3] amounted to 0%.

With `OB(O)c1cccnc1F`, the Activity in data set [1] came to 8 µg/mL. Further, the “growth inhibition (GI)” value in the data set with Staphylococcus aureus [4] and with Staphylococcus aureus [5] was below 90% throughout. Also, the MIC entry against Staphylococcus aureus [6] was “>= 64 ug ml-1”. The inhibition at 72 h, 10 µM in data set [3] came to 4%.

`CC(=O)n1ncc2c(B3OC(C)(C)C(C)(C)O3)cccc21`: the Activity in data set [1] is 8 µg/mL. Moreover, the “growth inhibition (GI)” value in the data set with Staphylococcus aureus [4] and in the data set with Staphylococcus aureus [5] was below 90% in each case. In addition, the MIC result against Staphylococcus aureus [6] is “>= 64 ug ml-1”. For the same compound, the inhibition at 72 h, 10 µM in data set [3] is 0%.

Consider `OB(O)c1ccc(Br)cc1`, for which the Activity in data set [1] was found to be 2 µg/mL. Moreover, in the data set on Staphylococcus aureus [2], the MIC is above 128 µg/mL. Besides, the inhibition at 72 h, 10 µM in data set [3] worked out at 0%.

Consider `CC(C)(O)C(C)(C)OB(OC(C)(C)C(C)(C)O)c1ccc(Br)nc1`, for which the Activity in data set [1] came out at 8 µg/mL. For the same compound, the “growth inhibition (GI)” value in the data set with Staphylococcus aureus [4] and with Staphylococcus aureus [5] was below 90% each time. The MIC entry in the data set on Staphylococcus aureus [6] was “>= 64 ug ml-1”. Moreover, the inhibition at 72 h, 10 µM in data set [3] is 0%.

Turning to `Cc1cc(B(O)O)ccc1Cl`, the Activity in data set [1] stood at 2 µg/mL. Moreover, the MIC in the data set on Staphylococcus aureus [2] was above 128 µg/mL. In data set [3], the inhibition at 72 h, 10 µM came to 0%.

Take `OB(O)c1ccc(Br)nc1`: the Activity in data set [1] was found to be 8 µg/mL. Moreover, the “growth inhibition (GI)” value in the data set on Staphylococcus aureus [4] and in the data set with Staphylococcus aureus [5] was below 90% each time. In the data set on Staphylococcus aureus [6], the MIC result is given as “>= 64 ug ml-1”. In data set [3], the inhibition at 72 h, 10 µM came to 1%.

With `CC(=O)OCc1ccc(B(OC(C)(C)C(C)(C)O)OC(C)(C)C(C)(C)O)cc1`, the Activity in data set [1] worked out at 4 µg/mL. The “growth inhibition (GI)” value in the data set on Staphylococcus aureus [4] and in the data set on Staphylococcus aureus [5] was below 90% each time. Also, the MIC result in the data set on Staphylococcus aureus [6] is listed as “>= 64 ug ml-1”. For the same compound, in data set [3], the inhibition at 72 h, 10 µM is 6%.

Consider `Cn1nccc1B1OC(C)(C)C(C)(C)O1`, for which the Activity in data set [1] was 8 µg/mL. Also, the “growth inhibition (GI)” value in the data set on Staphylococcus aureus [4] and with Staphylococcus aureus [5] was below 90% in each case. For the same compound, the MIC result against Staphylococcus aureus [6] was “>= 64 ug ml-1”. Also, the inhibition at 72 h, 10 µM in data set [3] turned out to be 0%.

On to `CCOc1ccc(B(O)O)cn1`, for which the Activity in data set [1] was found to be 4 µg/mL. Also, the “growth inhibition (GI)” value in the data set with Staphylococcus aureus [4] and in the data set on Staphylococcus aureus [5] was below 90% in each case. Besides, the MIC result in the data set on Staphylococcus aureus [6] is “>= 64 ug ml-1”. Further, the inhibition at 72 h, 10 µM in data set [3] was found to be 0%.

Turning to `Cc1cc(B(O)O)cnc1Cl`, the Activity in data set [1] came out at 4 µg/mL. Moreover, the “growth inhibition (GI)” value in the data set with Staphylococcus aureus [4] is reported as below 90%. The MIC result in the data set on Staphylococcus aureus [6] was “>= 64 ug ml-1”; against Staphylococcus aureus [2] it was above 128 µg/mL. Besides, the inhibition at 72 h, 10 µM in data set [3] turned out to be 0%.

As for `OB(O)c1ccsc1`, the Activity in data set [1] stood at 8 µg/mL. For the same compound, the “growth inhibition (GI)” value in the data set on Staphylococcus aureus [4] and in the data set on Staphylococcus aureus [5] was below 90% in each case. Also, the MIC result in the data set with Staphylococcus aureus [6] was “>= 64 ug ml-1”. Besides, the inhibition at 72 h, 10 µM in data set [3] turned out to be 0%.

As for `OB(O)c1ccc(Oc2cncc(Cl)c2)nc1`, in data set [1], the Activity turned out to be 8 µg/mL. Also, the “growth inhibition (GI)” value in the data set on Staphylococcus aureus [4] and in the data set with Staphylococcus aureus [5] was below 90% each time. Further, the MIC result in the data set on Staphylococcus aureus [6] is “>= 64 ug ml-1”. Moreover, the inhibition at 72 h, 10 µM in data set [3] was determined as 0%.
